Assay results as given in publication PMC5033715 (International journal of toxicology, 2016).
Values joined by “and” are separate entries in the source; they are usually repeats but may differ in a detail not shown here. Equal entries are not always repeated. “Also recorded” adds a separate entry of the source. Where two headings read alike, the source gives them in different places. Marks after values point to notes of the source that are not given here.

Columns and labels:
[1] = Blood concentrations after single high dose; type: in vivo, rat
[2] = system: adult Sprague Dawley male rats; assay: Repeated dose study; type: in vivo, rat; conditions: for O_REAR (rears during observation period), least squares means (95% confidence interval): 80 mg/kg/day
In short: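 Male Sprague-Dawley rats (200–250 g) were housed 2 per cage on a reverse light cycle and fasted 12 h before dosing. They received vehicle or 80 mg/kg (20 mg/mL suspension) by oral gavage daily for 14 days, then 7 drug-free days; n=10, 8 at day 21. FOB ran at baseline (day −3/−4) and days 3, 7, 14 and 21. It covered quantal/categorical endpoints (Mantel-Haenszel chi-square, 2 blocks) and continuous endpoints (weight, temperature, rotarod, grip, foot splay) as mixed-model least-squares means.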

[3] = system: adult Sprague Dawley male rats; assay: Repeated dose study; type: in vivo, rat; conditions: 80 mg/kg/day for 14 days; days 4, 8, 14, 21
[4] = Solubility for intravenous administration; type: physicochemical; conditions: at concentrations required for IV administration of the test dose
[5] = Pharmacokinetic experiment, single 80 mg/kg oral dose, plasma LC-MS/MS; type: in vivo, rat; conditions: for Geometric mean of plasma concentration (95% lower and upper confidence limits) / Plasma concentration, Median (minimum; maximum): n=3
In short: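 Adult male Sprague-Dawley rats with indwelling jugular catheters, caged singly and acclimated 5 days, were fasted 12 h and given 80 mg/kg by oral gavage. Catheter blood was drawn at 0.5–48 hr, at least 3 rats per time point. EDTA plasma was acetonitrile-extracted with reserpine internal standard and assayed by LC-MS/MS (C18, duplicates; LLOQ 0.2 ng/ml). Median concentrations gave kel, Vd, Cl and T½. Cmax and Tmax were read from the curve, and ka from a one-compartment fit.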

mouse models of colitis = conditions: cited from earlier work
LANCL2 = conditions: cited from earlier work
[6] = system: adult Sprague Dawley male rats; assay: Single dose study; type: in vivo, rat; conditions: single oral 500 mg/kg; 2, 4, 8 or 14 days post-dosing
In short: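 Satellite rats given vehicle or a single 500 mg/kg oral dose were euthanized (pentobarbital 200 mg/kg ip) at 2, 4, 8 and 14 days. Brain, kidney, liver, adrenal, testes, stomach, intestines, duodenum, pancreas, heart, lungs, spleen, thymus and rib were sectioned at 5 μm and H&E stained, n=3. A board-certified veterinary pathologist examined them unblinded by light microscopy.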

[7] = system: adult Sprague Dawley male rats; assay: Single dose study; type: in vivo, rat; conditions: for tBILI, mean plasma: control 0.10; for ALT, mean plasma: control 39; for AST, mean plasma: control 69; for ALP, mean plasma: control 300
In short: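 After a 12 h fast, rats received vehicle or one 500 mg/kg oral gavage. Separate satellite rats (3 treated, 4 control per time point) were euthanized with intraperitoneal pentobarbital 200 mg/kg at 2, 4, 8 and 14 days. Blood was run through a haematology and chemistry panel including ALT, AST, bilirubin, glucose, BUN, creatinine, electrolytes, cholesterol and proteins; group means are reported.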

[8] = system: adult Sprague Dawley male rats; assay: Single dose study; type: in vivo, rat
In short: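 Rats were fasted 12 h, then given one oral gavage of vehicle or 500 mg/kg as a 100 mg/mL suspension; n=10. The functional observational battery was scored at baseline (day −3 or −4), 4 h, and days 1, 7 and 14. Quantal and categorical endpoints were compared by Fisher's exact test. Continuous endpoints (body weight, grip strength and others) were analysed by mixed model with rat as random effect, giving least-squares means per time point.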

[9] = system: adult Sprague Dawley male rats; assay: Repeated dose study; type: in vivo, rat; conditions: 80 mg/kg/day over 14 days
[10] = Day 2 after single oral 500 mg/kg
[11] = Day 4 after single oral 500 mg/kg
[12] = Day 8 after single oral 500 mg/kg
[13] = Day 14 after single oral 500 mg/kg

O=C(c1cccc(-c2nc3ccccc3[nH]2)n1)N1CCN(C(=O)c2cccc(-c3nc4ccccc4[nH]3)n2)CC1 [BT-11, piperazine-1,4-diylbis((6-(1H-benzo[d]imidazo-2-y)pyridin-2-yl)methanone)]
blood concentration, individual samples ([1]; 2 hr after 500 mg/kg oral): 32 ng/mL and 3.1 ng/mL and 13 ng/mL | blood concentration, individual samples ([1]; 4 hr after 500 mg/kg oral): 17 ng/mL and 15 ng/mL and 6.7 ng/mL | blood concentration, individual samples ([1]; 22 hr after 500 mg/kg oral): 3.0 ng/mL and 9.6 ng/mL and 3.3 ng/mL | FOB quantal endpoints, treated vs control ([2]; 80 mg/kg/day oral for 14 days): No quantal differences | behavioral evidence of detrimental effects ([2]; 80 mg/kg/day oral, 2 weeks of treatment and 1 week post-dosing): No behavioral evidence of detrimental effects | weight and hind grip, treated vs control ([2]; 14 daily oral doses of 80 mg/kg, to day 21): no significant differences | O_REAR (rears during observation period), least squares means (95% confidence interval) ([2]; Study day 3, control 29.17, P=0.4916): 27.23 (13.90-40.57) | O_REAR (rears during observation period), least squares means (95% confidence interval) ([2]; Study day 7, control 27.97, P=0.1985): 24.33 (11.00-37.67) | O_REAR (rears during observation period), least squares means (95% confidence interval) ([2]; Study day 14, control 30.27, P=0.0273): 23.93 (10.60-37.27) | tolerability ([2]; oral, 14 days at 80 mg/kg (cumulative dose 1,120 mg/kg)): well-tolerated | clinical pathological examination of blood samples, control vs test [3]: did not reveal any clinical or statistical differences | solubility [4]: too insoluble to administer by the intravenous route; also recorded: relatively insoluble; also recorded: insufficiently soluble to be given IV | time to steady state (97% level) after repeated dosing ([5]; 5 × T ½, assuming single-compartment, dose-independent pharmacokinetics): approximately 15 hr | Geometric mean of plasma concentration (95% lower and upper confidence limits) ([5]; 0.5 hr after 80 mg/kg oral): 14.60 (2.94; 72.53) ng/ml | Plasma concentration, Median (minimum; maximum) ([5]; 0.5 hr after 80 mg/kg oral): 12.18 (8.55; 29.89) ng/ml | Geometric mean of plasma concentration (95% lower and upper confidence limits) ([5]; 1 hr after 80 mg/kg oral): 23.99 (4.66; 123.40) ng/ml | Plasma concentration, Median (minimum; maximum) ([5]; 1 hr after 80 mg/kg oral): 20.95 (13.42; 49.11) ng/ml | Geometric mean of plasma concentration (95% lower and upper confidence limits) ([5]; 2 hr after 80 mg/kg oral): 19.65 (4.28; 90.23) ng/ml | Plasma concentration, Median (minimum; maximum) ([5]; 2 hr after 80 mg/kg oral): 16.88 (11.65; 38.62) ng/ml | Geometric mean of plasma concentration (95% lower and upper confidence limits) ([5]; 4 hr after 80 mg/kg oral): 8.24 (1.89; 35.94) ng/ml | Plasma concentration, Median (minimum; maximum) ([5]; 4 hr after 80 mg/kg oral): 11.07 (4.16; 12.14) ng/ml | Geometric mean of plasma concentration (95% lower and upper confidence limits) ([5]; 8 hr after 80 mg/kg oral): 5.24 (2.16; 12.73) ng/ml | Plasma concentration, Median (minimum; maximum) ([5]; 8 hr after 80 mg/kg oral): 4.33 (4.20; 7.91) ng/ml | Geometric mean of plasma concentration (95% lower and upper confidence limits) ([5]; 12 hr after 80 mg/kg oral): 1.84 (1.39; 2.45) ng/ml | Plasma concentration, Median (minimum; maximum) ([5]; 12 hr after 80 mg/kg oral): 1.83 (1.65; 2.07) ng/ml | Geometric mean of plasma concentration (95% lower and upper confidence limits) ([5]; 16 hr after 80 mg/kg oral): 2.31 (0.12; 44.19) ng/ml | Plasma concentration, Median (minimum; maximum) ([5]; 16 hr after 80 mg/kg oral): 1.40 (0.99; 8.98) ng/ml | Geometric mean of plasma concentration (95% lower and upper confidence limits) ([5]; 20 hr after 80 mg/kg oral): 1.06 (0.29; 3.90) ng/ml | Plasma concentration, Median (minimum; maximum) ([5]; 20 hr after 80 mg/kg oral): 1.39 (0.58; 1.49) ng/ml | Geometric mean of plasma concentration (95% lower and upper confidence limits) ([5]; 24 hr after 80 mg/kg oral): 0.95 (0.04; 21.25) ng/ml | Plasma concentration, Median (minimum; maximum) ([5]; 24 hr after 80 mg/kg oral): 1.01 (0.26; 3.22) ng/ml | Geometric mean of plasma concentration (95% lower and upper confidence limits) ([5]; 48 hr after 80 mg/kg oral): 1.57 (0.47; 5.31) ng/ml | Plasma concentration, Median (minimum; maximum) ([5]; 48 hr after 80 mg/kg oral): 1.90 (0.90; 2.27) ng/ml | Cmax (maximal concentration) ([5]; single 80 mg/kg oral, estimated from graph of median plasma concentrations): 21 ng/mL | Half-life (T ½) ([5]; single 80 mg/kg oral, median values 0.5-8 hr, 80 mg/kg): 3 h | inflammatory F4/80+ CD11b+ macrophages and effector Th1 cells in the gut mucosa (mouse models of colitis; 3 mouse models of colitis): decreased numbers | lowest dose with therapeutic efficacy (mouse models of colitis; 3 validated mouse models of colitis): 8 mg/kg/day | Th1 cells and Th17 cells in the spleen and MLN (mouse models of colitis; mouse colitis): decreased the levels | colonic expression of IL-10 and LANCL2 (mouse models of colitis; oral, dose-dependent): up-regulated | colonic expression of TNFα (mouse models of colitis; oral, dose-dependent): down-regulated | reduction in gut inflammation (mouse models of colitis; oral, mice, 3 mouse models of colitis/IBD): 90% | lowest (minimal) efficacious dose (mouse models of colitis; oral, mice): 8 mg/kg | reduction of colonic lesions (mouse models of colitis; oral, mice, doses 80 mg/kg and as low as 8 mg/kg): 4 X | LANCL2 binding (LANCL2): binds LANCL2 | histopathologic comparison, vehicle control vs BT-11-exposed [6]: No significant differences | tBILI, mean plasma [7, 10]: 0.20^a mg/dL | ALT, mean plasma [7, 10]: 126^a IU/L | AST, mean plasma [7, 10]: 269^a IU/L | ALP, mean plasma [7, 10]: 376^a IU/L | tBILI, mean plasma [7, 11]: 0.23^a mg/dL | ALT, mean plasma [7, 11]: 52^a IU/L | AST, mean plasma [7, 11]: 106^a IU/L | ALP, mean plasma [7, 11]: 294^a IU/L | tBILI, mean plasma [7, 12]: 0.13 ^a mg/dL | ALT, mean plasma [7, 12]: 53^a IU/L | AST, mean plasma [7, 12]: 80^a IU/L | ALP, mean plasma [7, 12]: 288 ^a IU/L | tBILI, mean plasma [7, 13]: 0.10^a mg/dL | ALT, mean plasma [7, 13]: 41^a IU/L | AST, mean plasma [7, 13]: 67^a IU/L | ALP, mean plasma [7, 13]: 265^a IU/L | weight difference vs control ([8]; 14 days after single 500 mg/kg bolus dose): < 4% | hind grip strength, least squares mean ([8]; day 1 after single oral 500 mg/kg, control 0.46, p=0.0272): 0.40 | weight, least squares mean ([8]; day 14 after single oral 500 mg/kg, control 264.46, p=0.0006): 254.71 | FOB quantal endpoints, treated vs control ([8]; single oral 500 mg/kg): no differences | behavioral evidence of detrimental effects ([8]; single oral 500 mg/kg, 2 weeks observation): No obvious behavioral evidence of detrimental effects | FOB categorical endpoints, treated vs control ([8]; single oral 500 mg/kg, time points beyond baseline): did not differ | tolerability ([8]; single oral bolus of 500 mg/kg): well-tolerated | histopathologic evidence of toxic injury [9]: no histopathologic evidence of toxic injury

O=C(Nc1cccc(-c2nc3ccccc3[nH]2)c1)c1ccc(C(=O)Nc2cccc(-c3nc4ccccc4[nH]3)c2)cc1 [CID247228, N^1,N^4-bis(3-(1H-benzo[d]imidazo-2-yl)phenyl)terephthalamide, reference compound]
anti-inflammatory activity in mice with colitis (mouse models of colitis; oral): potent oral anti-inflammatory therapeutic | LANCL2 binding (LANCL2): ligand of LANCL2

CC1=CC(=O)CC(C)(C)[C@@]1(O)/C=C/C(C)=C\C(=O)O [Abscisic acid]
LANCL2 binding (LANCL2; leads to elevation of intracellular cAMP, activation of PKA): binds to LANCL2
